Assay results gathered from unrelated publications.
Lines come from different studies, so protocols differ.
Target: Dual specificity protein kinase CLK1 (CLK1, Homo sapiens, UniProt P49759)
Method: competition with immobilised ligand

read-out	tested at	remaining binding	Structure (SMILES)
cell-free assay	1 µM	78%	O=S(=O)(NC1CCC(c2cc(F)ccc2F)(S(=O)(=O)c2ccc(Cl)cc2)CC1)C(F)(F)F (centres unmarked)
binding	10 µM	1.1%	c1cncc(-c2cccc(Nc3nccc(NC4CCCCC4)n3)c2)c1
binding	1 µM	13%	O=C(c1ccc(Nc2nccc(-c3cc4ccccc4s3)n2)cc1)N1CCC(N2CCCC2)CC1
binding	1 µM	< 10%	CNC(=O)c1ccccc1Nc1cc(Nc2ccc(N3CCOCC3)cc2OC)ncc1C(F)(F)F
binding	1 µM	100%	CCN1CCN(Cc2ccc(C(=O)Nc3ccc(C)c(Oc4ccc5c(c4)CC(=O)N5)c3)cc2C(F)(F)F)CC1
binding	1 µM	3.9%	O=C(c1ccc(Nc2ncc(Cl)c(-c3ccc(Cl)s3)n2)cc1)N1CCC(N2CCCC2)CC1
binding	1 µM	98%	CNC(=O)[C@@H]1CC[C@@H](n2c(-c3ccc4cnccc4c3)nc3ccc(C(=O)NCc4cccc(C(N)=O)c4)cc32)C1
cell-free assay	5 µM	0.7%	FC(F)(F)Oc1cccc(-c2cnc3ccc(-c4ccncc4)nn23)c1
cell-free assay	1 µM	87%	COc1cc(-c2cn(C3CCc4ccccc4N(CC(F)(F)F)C3=O)nn2)ccc1-n1ccc(C)n1 (centres unmarked)
binding	1 µM	3%	O=C(c1ccc(Nc2ncc(Cl)c(-c3cc4ccccc4s3)n2)cc1)N1CCC(N2CCCC2)CC1
binding	1 µM	100%	Cc1c(C(=O)O)cc(-c2ccc(C3CCNCC3)cc2)c2ccc(-c3ccc(C(F)(F)F)cc3)cc12
cell-free assay	5 µM	98%	COc1ncc2cc3ccccc3nc2c1C#N
binding	1 µM	100%	O=C(Nc1c[nH]nc1C(=O)NC1CCNCC1)c1cc(F)cc(F)c1
cell-free assay	1 µM	77%	COc1cc(-c2cn(C3CCc4c(F)cccc4N(CC(F)(F)F)C3=O)nn2)ccc1-n1cnc(C)c1 (centres unmarked)
